From PubChem
p47phox inh = inhibitors of human p47phox binding. p47phox/p22phox peptide binding, fluorescence polarization, 2 h. inhibition, % at 24.7 µM. 220,000 tested, 0.53% active;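 active = inhibition above about 30%, limit read from the data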;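 note: 0% = p47phox with labelled peptide and 100% = labelled peptide alone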
p-CIP stab down = p/CIP protein destabilization | Q05BA5 | F442A p/CIP-EGFP cells, EGFP fluorescence, 16 h | decrease of EGFP signal, % at 10 µM | 290,000 tested, 0.01% active;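 active = EGFP signal decrease of at least 30% at 10 µM or well 3 SD below plate mean, unless failing retest; inactive = the rest, including hits failing retest or dose response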
Target sequence (Q05BA5 1-1403): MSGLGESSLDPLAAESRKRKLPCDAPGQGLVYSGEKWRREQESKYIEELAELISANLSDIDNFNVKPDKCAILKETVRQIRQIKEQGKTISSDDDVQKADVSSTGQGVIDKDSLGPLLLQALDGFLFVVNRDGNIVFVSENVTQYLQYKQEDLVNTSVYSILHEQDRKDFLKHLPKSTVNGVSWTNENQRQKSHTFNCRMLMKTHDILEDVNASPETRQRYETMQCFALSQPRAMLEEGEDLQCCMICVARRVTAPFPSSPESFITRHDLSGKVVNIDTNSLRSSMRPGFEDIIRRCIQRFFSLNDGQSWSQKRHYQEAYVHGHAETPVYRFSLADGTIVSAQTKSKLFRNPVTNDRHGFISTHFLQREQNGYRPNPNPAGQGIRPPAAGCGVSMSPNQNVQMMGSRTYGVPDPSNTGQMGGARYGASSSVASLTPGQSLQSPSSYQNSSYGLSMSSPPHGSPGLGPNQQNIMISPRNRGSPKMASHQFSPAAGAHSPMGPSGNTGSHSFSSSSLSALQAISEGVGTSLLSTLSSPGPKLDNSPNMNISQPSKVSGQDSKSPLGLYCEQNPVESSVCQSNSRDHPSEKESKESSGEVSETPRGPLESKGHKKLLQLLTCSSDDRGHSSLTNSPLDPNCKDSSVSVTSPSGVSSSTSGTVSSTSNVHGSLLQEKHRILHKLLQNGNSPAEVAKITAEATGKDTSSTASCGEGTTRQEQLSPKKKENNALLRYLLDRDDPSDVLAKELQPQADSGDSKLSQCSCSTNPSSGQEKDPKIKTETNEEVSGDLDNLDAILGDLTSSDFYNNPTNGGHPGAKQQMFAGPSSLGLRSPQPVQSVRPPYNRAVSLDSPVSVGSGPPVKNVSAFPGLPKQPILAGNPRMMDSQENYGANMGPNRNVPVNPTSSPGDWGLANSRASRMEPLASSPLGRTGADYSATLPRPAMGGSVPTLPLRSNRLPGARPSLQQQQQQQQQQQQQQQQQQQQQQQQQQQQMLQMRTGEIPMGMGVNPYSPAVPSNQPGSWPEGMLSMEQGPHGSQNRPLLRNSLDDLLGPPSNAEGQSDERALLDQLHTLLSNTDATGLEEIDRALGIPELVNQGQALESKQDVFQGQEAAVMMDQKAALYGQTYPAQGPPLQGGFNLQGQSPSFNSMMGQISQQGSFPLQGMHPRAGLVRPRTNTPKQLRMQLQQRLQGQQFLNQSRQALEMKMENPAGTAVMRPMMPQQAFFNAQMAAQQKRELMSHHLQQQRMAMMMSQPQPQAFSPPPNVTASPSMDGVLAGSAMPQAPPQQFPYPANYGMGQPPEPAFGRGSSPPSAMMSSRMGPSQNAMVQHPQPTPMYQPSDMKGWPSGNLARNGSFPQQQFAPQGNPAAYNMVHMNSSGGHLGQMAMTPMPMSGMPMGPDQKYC
RAM inhibit = blocks the yeast RAM network. 190,000 tested, 1.8% active. inhibition, % at 50 µM. AID 868. S. cerevisiae dse1pr::URA3 reporter, 5-FOA growth OD615, 2 d; analog-sensitive cbk1-as2 kinase mutant strain;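 active = inhibition above a set limit, 3 SD over mean compound inhibition, cut at about 8.4% in these data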;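 note: 0% = DMSO-only wells with no growth and 100% = 10 µM 1-NA-PP1 full growth; inhibition rescues growth on 5-FOA so higher OD means more RAM inhibition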
Dynein cargo inh = dynein cargo transport inhibition. 220,000 tested, 0.47% active. 3617.4 mouse cells, GR-EGFP nuclear translocation imaging; test concentration mostly 20 µM; stimulated with dexamethasone, 1 µM; stronger effect = lower value. AID 1381. z-score, hits read low;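 active = plate z-score of nuclear minus cytoplasmic receptor signal below a set negative limit, without overly bright fluorescence or cell loss, cut at about -3.5 in these data, passing the limit was not always enough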;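 note: z-score of nuclear minus cytoplasmic ring GR-EGFP intensity difference per well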
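Also added – dexamethasone, 1.0 µM final · Buffer or medium – tet-free, stripped-serum medium · Schedule – induction 48 h, compound 1 h, agonist 30 min · Detection – formaldehyde fixation, Hoechst nuclear stain, 10x automated fluorescence imaging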
RAM efflux-def = RAM network inhibition, efflux-deficient strain | shares compounds with RAM inhibit | S. cerevisiae efflux-deficient reporter strain, 5-FOA growth OD615, 2 days | max inhibition, % | 1,200 tested, under 10 active | AID 1305; call rule not given here;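 note: plate controls were vehicle for no effect and reference inhibitor for full effect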
* hit, by the source's call; . = not tested or not shown. This is a sample that favours compounds with a hit; in the whole collection about 1.9% have one here.

SMILES | p47phox inh | p-CIP stab down | RAM inhibit | Dynein cargo inh | RAM efflux-def
Cc1ccc(Nc2nc(=O)c3cccnc3s2)cc1 | -10.5 | -8.9 | 0.9 | -0.536 | .
CCOC(=O)c1nc2sc3c(c2c(=O)[nH]1)CCCC3 | -4.7 | -14.8 | 1.9 | -0.112 | .
O=C(Nc1cc2c3c(c1)C1CCCC1CN3CC1CCCC21)c1ccccc1 (stereo not drawn) | -9.8 | -14.1 | 2.9 | -0.328 | .
Cc1ccc(CCCNC(=O)C2CCC(=O)N(Cc3cccc(F)c3)C2)cc1 (stereo not drawn) | . | 1.4 | . | . | .
CCOC(=O)c1c(C)[nH]c(C(=O)C(C)Sc2ccc(Cl)cc2)c1C (stereo not drawn) | -16.2 | -5.2 | 12.2* | 0.127 | 2.9
O=C(/C=C/c1ccccc1[N+](=O)[O-])c1ccccc1Br | -11.9 | 2.0 | 1.0 | -3.28 | .
CCc1c(C#N)c(SCc2c(C)noc2C)nc2c1C(=O)CC(C)(C)C2 | 1.5 | -2.2 | 12.1* | 0.268 | 2.7
COc1ccccc1N(CC(O)COc1ccc(C)cc1)S(=O)(=O)c1ccccc1 (stereo not drawn) | -14.9 | -5.8 | 12.4* | 1.41 | 1.6
CCc1ccc2oc(=O)cc(CN3CCCCC3)c2c1 | . | -5.4 | . | . | .
CCn1c(=NC(=O)c2cccc(N3C(=O)CCC3=O)c2)sc2c(OC)ccc(OC)c21 | -26.4 | -3.2 | 11.5* | -0.0368 | 2.6
CCCCCCN(C(=O)CCCCCN1C(=O)NC(c2ccccc2)C(C(=O)OCc2ccccc2)=C1C)C(C(=O)NCCCC)c1ccc(OCC(=O)OC)c(C(=O)OC)c1 (stereo not drawn) | -17.4 | 6.7 | . | 0.224 | .
COc1cccc2cc(C(=O)C3=C(O)C(=O)N(c4cc(C)on4)C3c3cccs3)oc12 (stereo not drawn) | . | -11.9 | . | . | .
CCCCCOc1ccc(CSc2ncn[nH]2)cc1 | 3.0 | -4.4 | 23.9* | 1.38 | 0.8
CC(=O)Nc1ccc(NC(=O)CSc2nnc(NC(=O)c3cccc(F)c3)s2)cc1 | . | 5.9 | . | . | .
CCC/C=C(\CCC)C(NS(=O)(=O)c1cccc2cccnc12)c1ccc(C(=O)OC)cc1 (stereo not drawn) | -10.0 | -0.1 | 12.6* | -0.136 | 4.1
CSCSC1=C(C#N)C(c2ccc(Cl)cc2)C(C(C)=O)=C(C)N1 (stereo not drawn) | -15.4 | -8.3 | 15.2* | -0.652 | 3.6
CCOc1ccc2nc(SCc3ccc(OC)cc3)sc2c1 | -11.3 | -7.8 | 0.9 | -0.922 | .
CC(C)(C)CNc1cc(N2CCCC2)ccc1[N+](=O)[O-] | -0.9 | -6.2 | 5.6 | -0.205 | .
COc1ccc(COc2cc(-c3cccc(OC)c3)nc3ccc(NC(=O)c4ccc(OC)cc4)cc23)cc1 | -21.6 | -9.2 | 5.8 | -0.223 | .
O=C(NC1CCCC1)c1cc(-c2ccc(Cl)cc2)on1 | . | -2.4 | . | . | .
O=C(NCCOc1ccccc1)c1cc(C(=O)NCCOc2ccccc2)cc([N+](=O)[O-])c1 | -18.2 | -3.9 | 13.7* | -0.581 | 2.7
CCc1ccc(-c2nc(-c3ccncc3)no2)cc1 | -7.9 | -10.8 | -0.9 | -0.374 | .
CCc1ccc(CNC(=O)CCc2cn(C)c3ccccc23)cc1 | . | 6.3 | . | . | .
CN1CCN(C2CCN(c3cccc(Cl)c3)CC2)CC1CCO (stereo not drawn) | . | -8.4 | . | . | .
COc1ccc(CC(=O)Nc2cccc(S(=O)(=O)N3CCCCCC3)c2)cc1OC | -9.6 | -2.2 | 11.7* | -0.674 | 2.6
SMILES | p47phox inh | p-CIP stab down | RAM inhibit | Dynein cargo inh | RAM efflux-def
CN(CCOc1ccccc1)S(=O)(=O)c1ccc2oc3ccccc3c2c1 | -9.7 | 16.4 | 14.6* | 0.0279 | 7.2
OCCNc1nc(SCc2ccccc2)nc2sc3c(c12)CCC3 | -34.0 | 3.0 | 11.5* | -0.127 | 2.8
CCOc1ccc2nc(SCC(=O)c3ccccc3)sc2c1 | -13.8 | -5.3 | 15.6* | -0.548 | 2.1
CC(NC(=O)COC(=O)/C(=C/c1cccs1)c1cccs1)c1ccccc1 (stereo not drawn) | -7.5 | -4.4 | 13.6* | 0.0841 | 1.2
C=CCN1C(=O)/C(=C\c2cc(Br)c(OCc3ccccn3)c(OC)c2)SC1=S | -9.7 | -16.3 | 19.3* | 0.64 | 2.4
O=C(NCc1ccco1)C(c1ccncc1)N(C(=O)Cn1nnc2ccccc21)c1ccccc1F (stereo not drawn) | . | 8.2 | . | . | .
COc1ccc(/C=C/C(=O)c2sc(-c3ccccc3)nc2C)cc1 | -14.8 | -1.0 | 13.3* | . | 1.4
CC(=O)Nc1c2c(nn1-c1ccccc1C)CS(=O)(=O)C2 | . | -4.5 | . | . | .
O=C(OC(C(=O)Nc1cccc(C(F)(F)F)c1)c1ccccc1)C1CCCCC1 (stereo not drawn) | -22.6 | -1.0 | 13.7* | -0.946 | 2.1
